pIC50: −log10 of the molar value.

Type in all cases: functional, cell-based
One test has as its system HeLa. Put plainly: Cytotoxicity against human HeLa cells after 24 hrs by MTT assay. The note with it: for pIC50: Homo sapiens, HeLa, 24 h, read-out: IC50; for IC50: hela. The essentials:
(§1)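 Cell lines from the Navy Medical College, seeded at 8000 cells/well in 96-well plates. Compounds dissolved in DMSO (stock 10 g/L) and freshly diluted in medium. Dilutions were added in duplicate 24 h after seeding, with incubation continued at 37 °C. Viability read by MTT. IC50 taken as the concentration giving 50% growth inhibition, determined following NCCLS recommendations.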
On the technique in general: Tetrazolium dyes change colour on reduction, which living cells bring about.

Test [1] is described as follows: Cytotoxicity against human QGY7701 cells after 24 hrs by MTT assay. To be noted: QGY7701, 24 h. The essentials:
as §1

The subject of another test is A549. Put plainly: Cytotoxicity against human A549 cells after 24 hrs by MTT assay. To be noted: Homo sapiens, A549, 24 h; read-out: IC50. In outline: as §1
For a further test, the system named is SW480. Put plainly: Cytotoxicity against human SW480 cells after 24 hrs by MTT assay. To be noted: SW480, 24 h. In outline:
as §1

Regarding `C=CC1=C(C(=O)N2CCN(c3cccc(Cl)c3Cl)CC2)C(c2ccc(OC)cc2)OC1` (stereo unspecified), the pIC50 with HeLa is 5.40; in test [1] it was 5.30; with A549 it was 5.05; in the test with SW480, 4.53.

Regarding `C=CC1=C(C(=O)NCCc2ccccc2F)C(c2ccc(OC)cc2)OC1` (stereo unspecified), the pIC50 in the test with HeLa is 4.43; in test [1], less than 4.00; with A549 it was less than 4.00; in the test with SW480, less than 4.00.

For the compound `C=CC1=C(C(=O)NCCC)C(c2ccc(F)cc2)OC1` (stereo unspecified), the pIC50 (in the test on HeLa; in test [1]; in the test on A549; in the test with SW480) was less than 4.00 in each case.

`C=CC1=C(C(=O)NCCc2cccc(OC)c2)C(c2ccc(F)cc2)OC1` (stereo unspecified): the IC50 entry in the test with HeLa was “Not Active”. Further, the pIC50 in test [1] was 4.06; with A549, less than 4.00; in the test on SW480, less than 4.00.

As to `C=CC1=C(C(=O)NCc2ccccc2F)C(c2ccc(OC)cc2)OC1` (stereo unspecified), the pIC50 (with HeLa; in test [1]; with A549; with SW480) was less than 4.00 throughout.

Take `C=CC1=C(C(=O)Nc2ccccc2)C(c2ccc(F)cc2)OC1` (stereo unspecified): the pIC50 was less than 4.00 in the test with HeLa, 4.33 in test [1], less than 4.00 in the test with A549 and less than 4.00 with SW480.

With `C=CC1=C(C(=O)N2CCN(c3ccc(F)cc3)CC2)C(c2ccc(OC)cc2)OC1` (stereo unspecified), the pIC50 in the test with HeLa is 5.01; in test [1] it was 4.96; with A549 it was 5.08; in the test with SW480 it was less than 4.00.

As for `C=CC1=C(C(=O)NC(C)(C)C)C(c2ccc(Cl)c(Cl)c2)OC1` (stereo unspecified), the pIC50 (in the test with HeLa; in test [1]; in the test with A549; in the test on SW480) was less than 4.00 in each case.

On to `C=CC1=C(C(=O)Nc2cccc(C)c2)C(c2ccc(F)cc2)OC1` (stereo unspecified), for which the IC50 entry in the test on HeLa is “Not Active”. For the same compound, the figures for the pIC50 (in test [1]; with A549; with SW480) were 4.25, less than 4.00 and less than 4.00, respectively.

As to `C=CC1=C(C(=O)Nc2ccccc2OC)C(c2ccc(F)cc2)OC1` (stereo unspecified), the pIC50 in the test with HeLa was less than 4.00; in test [1], 4.28; in the test with A549 it was less than 4.00; with SW480, less than 4.00.

As to `C=CC1=C(C(=O)Nc2ccccc2OC)C(c2ccc(OC)cc2)OC1` (stereo unspecified), the pIC50 (with HeLa; in test [1]; in the test on A549; in the test on SW480) was less than 4.00 each time.

`C=CC1=C(C(=O)N2CCN(c3cccc(C)c3C)CC2)C(c2ccc(OC)cc2)OC1` (stereo unspecified): the pIC50 in the test on HeLa is less than 4.00; in test [1], less than 4.00; in the test on A549, 4.99; in the test on SW480, 4.36.

On to `C=CC1=C(C(=O)NCCc2ccc(F)cc2)C(c2ccc(F)cc2)OC1` (stereo unspecified), for which the negative logarithm of the IC50 (pIC50) in the test with HeLa is less than 4.00; in test [1], 4.53; in the test with A549, less than 4.00; in the test with SW480 it was 4.44.

Take `C=CC1=C(C(=O)N2CCN(c3cccc(Cl)c3)CC2)C(c2ccc(OC)cc2)OC1` (stereo unspecified): the pIC50 in the test on HeLa is less than 4.00; in test [1], less than 4.00; with A549 it was 4.57; with SW480 it was less than 4.00.

Turning to `C=CC1=C(C(=O)NCc2ccc(OC)c(OC)c2)C(c2ccc(OC)cc2)OC1` (stereo unspecified), the pIC50 with HeLa was less than 4.00; in test [1], less than 4.00; in the test with A549 it was less than 4.00; in the test with SW480, 4.87.

`C=CC1=C(C(=O)NCCC)C(c2ccc(OC)c(OC)c2)OC1` (stereo unspecified): the pIC50 (in the test with HeLa; in test [1]; with A549; in the test with SW480) was less than 4.00 throughout.

`C=CC1=C(C(=O)O)C(c2ccc(F)cc2)OC1` (stereo unspecified): the pIC50 with HeLa was 4.17; in test [1] it was less than 4.00; in the test with A549 it was less than 4.00; in the test with SW480, less than 4.00.

Consider `C=CC1=C(C(=O)NCc2ccc(Cl)cc2)C(c2ccc(OC)c(OC)c2)OC1` (stereo unspecified), for which the pIC50 (in the test with HeLa; in test [1]; in the test on A549; in the test on SW480) was less than 4.00 throughout.

Regarding `C=CC1=C(C(=O)Nc2cccc(C)c2)C(c2ccc(OC)cc2)OC1` (stereo unspecified), the pIC50 (in the test with HeLa; in test [1]; in the test with A549; in the test with SW480) was less than 4.00 each time.

In the case of `C=CC1=C(C(=O)NCCCCC)C(c2ccc(OC)cc2)OC1` (stereo unspecified), the pIC50 in the test with HeLa was less than 4.00; in test [1], less than 4.00; in the test on A549, 4.44; with SW480, less than 4.00.

As for `C=CC1=C(C(=O)NCc2ccc(C)cc2)C(c2ccc(F)cc2)OC1` (stereo unspecified), the pIC50 with HeLa is less than 4.00; in test [1], 4.21; in the test with A549 it was less than 4.00; with SW480, less than 4.00.

Consider `C=CC1=C(C(=O)Nc2ccc(C)cc2)C(c2ccc(F)cc2)OC1` (stereo unspecified), for which the pIC50 was less than 4.00 in the test with HeLa, 4.23 in test [1], less than 4.00 with A549 and less than 4.00 in the test with SW480.

For the compound `C=CC1=C(C(=O)Nc2ccc(C)cc2)C(c2ccc(OC)cc2)OC1` (stereo unspecified), the pIC50 (with HeLa; in test [1]; in the test on A549; in the test with SW480) was less than 4.00 throughout.

In the case of `O=c1[nH]cc(F)c(=O)[nH]1` [FLUOROURACIL], the pIC50 in the test on HeLa is 4.79; in test [1], 4.84; in the test on SW480 it was 4.80.

With `C=CC1=C(C(=O)NCCCCC)C(c2ccc(F)cc2)OC1` (stereo unspecified), the pIC50 (in the test on HeLa; in test [1]; in the test with A549; with SW480) was less than 4.00 each time.

With `COc1cccc2c1C(=O)c1c(O)c3c(c(O)c1C2=O)C[C@@](O)(C(=O)CO)C[C@@H]3O[C@H]1C[C@H](N)[C@H](O)[C@H](C)O1` [DOXORUBICIN], the pIC50 is 5.95 in the test on HeLa, 5.06 in test [1], 5.18 with A549 and 4.19 in the test with SW480.

On to `C=CC1=C(C(=O)NCCc2cccc(F)c2)C(c2ccc(OC)cc2)OC1` (stereo unspecified), for which the pIC50 in the test with HeLa is 4.50; in test [1] it was less than 4.00; in the test with A549 it was less than 4.00; in the test with SW480, less than 4.00.

As to `C=CC1=C(C(=O)NC(C)(C)C)C(c2ccc(OC)cc2)OC1` (stereo unspecified), the pIC50 (in the test with HeLa; in test [1]; with A549; in the test with SW480) was less than 4.00 throughout.

Regarding `C=CC1=C(C(=O)NCCC)C(c2ccc(Cl)c(Cl)c2)OC1` (stereo unspecified), the pIC50 in the test with HeLa was less than 4.00; in test [1], 4.50; with A549, less than 4.00; in the test on SW480 it was less than 4.00.

On to `C=CC1=C(C(=O)NCC(C)C)C(c2ccc(Cl)c(Cl)c2)OC1` (stereo unspecified), for which the pIC50 was 4.22 in the test with HeLa, less than 4.00 in test [1], less than 4.00 in the test with A549 and less than 4.00 with SW480.

Turning to `C=CC1=C(C(=O)O)C(c2ccc(Cl)c(Cl)c2)OC1` (stereo unspecified), the pIC50 in the test with HeLa was 4.99; in test [1], less than 4.00; in the test with A549, less than 4.00; with SW480, less than 4.00.

With `C=CC1=C(C(=O)NCCc2cccc(OC)c2)C(c2ccc(OC)cc2)OC1` (stereo unspecified), the pIC50 (in the test with HeLa; in test [1]; in the test with A549; in the test with SW480) was less than 4.00 each time.

Take `C=CC1=C(C(=O)Nc2ccccc2OC)C(c2ccc(Cl)c(Cl)c2)OC1` (stereo unspecified): the pIC50 (in the test on HeLa; in test [1]; in the test with A549; with SW480) was less than 4.00 throughout.

The pIC50 is the IC50 on a negative log10 scale, so that one unit is a factor of ten.

Values taken from ChEMBL document CHEMBL1932981, “Synthesis of novel 2, 5-dihydrofuran derivatives and evaluation of their anticancer activity” (Eur J Med Chem, 2012).
